The results in this text go back to ChEMBL document CHEMBL1133486, “Synthesis and calpain inhibitory activity of alpha-ketoamides with 2,3-methanoleucine stereoisomers at the P2 position” (Bioorg Med Chem Lett, 2000).

Test [1] has as its target T1, Calpain-1 catalytic subunit (Sus scrofa, UniProt P35750).
T1 sequence (P35750 whole entry): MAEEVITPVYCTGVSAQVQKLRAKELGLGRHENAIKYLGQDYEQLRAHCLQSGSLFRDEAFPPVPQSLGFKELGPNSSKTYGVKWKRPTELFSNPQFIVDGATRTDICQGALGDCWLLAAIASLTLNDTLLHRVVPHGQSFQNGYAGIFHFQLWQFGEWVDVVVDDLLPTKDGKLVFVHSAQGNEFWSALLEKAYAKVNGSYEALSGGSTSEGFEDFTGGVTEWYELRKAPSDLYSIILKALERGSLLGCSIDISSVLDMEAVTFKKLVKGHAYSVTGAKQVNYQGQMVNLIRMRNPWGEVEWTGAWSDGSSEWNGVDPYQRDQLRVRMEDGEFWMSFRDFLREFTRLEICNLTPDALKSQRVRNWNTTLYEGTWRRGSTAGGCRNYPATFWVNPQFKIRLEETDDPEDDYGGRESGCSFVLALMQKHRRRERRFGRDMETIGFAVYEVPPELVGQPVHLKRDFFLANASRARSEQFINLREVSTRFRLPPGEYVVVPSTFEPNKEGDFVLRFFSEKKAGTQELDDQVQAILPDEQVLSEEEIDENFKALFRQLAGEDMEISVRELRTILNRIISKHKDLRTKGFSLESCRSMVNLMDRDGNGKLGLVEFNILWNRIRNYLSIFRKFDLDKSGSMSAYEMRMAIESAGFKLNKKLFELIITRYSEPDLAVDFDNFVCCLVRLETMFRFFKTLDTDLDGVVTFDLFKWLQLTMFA
The experiment in a line: The compound was evaluated for inhibition of Calpain 1 from porcine erythrocytes. Format: cell-based. The method in brief:
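Substrate was Suc-Leu-Tyr-AMC at two concentrations, inhibitor varied, and 5 mM CaCl2 started the reaction. Fluorescence increase (ex 370, em 440 nm) was read at ambient temperature. Ki came from Dixon plots of triplicate means.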

Another test addresses Cathepsin B (Homo sapiens, UniProt P07858). The experiment in a line: The compound was evaluated for inhibition of cathepsin B from human liver. The method in brief: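 Cathepsin B from human liver, assayed in 20 mM NaOAc pH 5.2, 0.5 mM DTT, 2% DMSO. Ki was obtained from Dixon plots (1/v versus inhibitor concentration, intersecting lines) using the average of triplicate assays.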

A short description of test [2]: Selectivity ratio of Ki values for cathepsin B inhibition by those for calpain I inhibition.

What is called Ki is the equilibrium dissociation constant of an inhibitor or competing ligand from its target. A higher Ki goes with weaker binding. Turning to `CC(C)[C@@H]1C[C@@]1(NC(=O)OCc1ccccc1)C(=O)N[C@@H](Cc1ccccc1)C(=O)C(=O)NCCc1ccccc1`, the inhibition constant (Ki) in test [1] was 0.75 µM; at Cathepsin B, 6.78 µM. Further, the Selectivity ratio in test [2] was determined as 9.

As for `CC(C)[C@@H]1C[C@]1(NC(=O)OCc1ccccc1)C(=O)N[C@@H](Cc1ccccc1)C(=O)C(=O)NCCc1ccccc1`, the Ki was found to be 40 µM in test [1] and 4.56 µM at Cathepsin B. Further, the Selectivity ratio in test [2] is 0.1.

Consider `CC(C)[C@H]1C[C@@]1(NC(=O)OCc1ccccc1)C(=O)N[C@@H](Cc1ccccc1)C(=O)C(=O)NCCc1ccccc1`, for which the Ki in test [1] turned out to be 11.1 µM; on Cathepsin B, 5.05 µM. The Selectivity ratio in test [2] was 0.5.

Regarding `CC(C)[C@H]1C[C@]1(NC(=O)OCc1ccccc1)C(=O)N[C@@H](Cc1ccccc1)C(=O)C(=O)NCCc1ccccc1`, the values for the Ki (in test [1]; at Cathepsin B) were 6.15 µM and 1.26 µM, respectively. In test [2], the Selectivity ratio is 0.2.

In the case of `CC(C)C[C@H](NC(=O)OCc1ccccc1)C(=O)N[C@@H](Cc1ccccc1)C(=O)C(=O)NCCc1ccccc1`, the values for the Ki (in test [1]; at Cathepsin B) were 0.07 µM and 0.3 µM, respectively. Moreover, in test [2], the Selectivity ratio worked out at 4.
